Measured values as given in ChEMBL document CHEMBL4689842, “EUbOPEN Chemogenomics Library wave 1” (2021).

System: U2OS
Assay: Multiplex assay against U2OS
Type: toxicity, cell-based
Settings: human
Summary of the method: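 Per cents of healthy-nucleus cells form the tubulin, mitochondrial-mass and membrane-permeability phenotype values. Live cells were stained at seeding with Hoechst33342, BioTracker Green Microtubule Cytoskeleton Dye, MitoTracker Red and Annexin V Alexa Fluor 680. After compound addition they were imaged on a CQ1 microscope at 37°C and 5% CO2, and CellPathfinder machine-learning gating split them into Hoechst high-intensity objects or normal cells, normal cells into healthy, pyknosed or fragmented nuclei, and pyknosed cells into mitotic or apoptotic.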

[1] = 12 h, 1 µM, compound concentration 1 uM, replicate 1
[2] = 12 h, 1 µM, compound concentration 1 uM, replicate 2
[3] = 12 h, 10 µM, compound concentration 10 uM, replicate 1
[4] = 12 h, 10 µM, compound concentration 10 uM, replicate 2
[5] = 24 h, 1 µM, compound concentration 1 uM, replicate 1
[6] = 24 h, 1 µM, compound concentration 1 uM, replicate 2
[7] = 24 h, 10 µM, compound concentration 10 uM, replicate 1
[8] = 24 h, 10 µM, compound concentration 10 uM, replicate 2
[9] = 48 h, 1 µM, compound concentration 1 uM, replicate 1
[10] = 48 h, 1 µM, compound concentration 1 uM, replicate 2
[11] = 48 h, 10 µM, compound concentration 10 uM, replicate 1
[12] = 48 h, 10 µM, compound concentration 10 uM, replicate 2

CNc1oc(-c2cccc3ccccc23)nc1C#N
Population Apoptotic (%) [1]: 36%
Population Fragmented Nuclei (%) [1]: 22%
Population Healthy Nuclei (%) [1]: 67%
Population Hoechst High Intensity Objects (%) [1]: 16%
Population Membrane Permeable-Phenotype (%) [1]: 10%
Population Mitochondria Different-Phenotype (%) [1]: 9%
Population Mitotic Cells (%) [1]: 63%
Population Normal (%) [1]: 83%
Population Pyknosed Nuclei (%) [1]: 10%
Population Tubulin-Different-Phenotype (%) [1]: 8%
Total Cell Count [1]: 113
Population Apoptotic (%) [2]: 0%
Population Fragmented Nuclei (%) [2]: 29%
Population Hoechst High Intensity Objects (%) [2]: 15%
Population Membrane Permeable-Phenotype (%) [2]: 3%
Population Mitochondria Different-Phenotype (%) [2]: 11%
Population Mitotic Cells (%) [2]: 100%
Population Normal (%) [2]: 84%
Population Pyknosed Nuclei (%) [2]: 2%
Population Tubulin-Different-Phenotype (%) [2]: 7%
Total Cell Count [2]: 100
Population Apoptotic (%) [3]: 86%
Population Fragmented Nuclei (%) [3]: 49%
Population Healthy Nuclei (%) [3]: 18%
Population Hoechst High Intensity Objects (%) [3]: 44%
Population Membrane Permeable-Phenotype (%) [3]: 3%
Population Mitochondria Different-Phenotype (%) [3]: 11%
Population Mitotic Cells (%) [3]: 13%
Population Normal (%) [3]: 55%
Population Pyknosed Nuclei (%) [3]: 32%
Population Tubulin-Different-Phenotype (%) [3]: 15%
Total Cell Count [3]: 259
Population Apoptotic (%) [4]: 80%
Population Fragmented Nuclei (%) [4]: 55%
Population Healthy Nuclei (%) [4]: 16%
Population Hoechst High Intensity Objects (%) [4]: 46%
Population Membrane Permeable-Phenotype (%) [4]: 1%
Population Mitochondria Different-Phenotype (%) [4]: 3%
Population Mitotic Cells (%) [4]: 19%
Population Normal (%) [4]: 53%
Population Pyknosed Nuclei (%) [4]: 28%
Population Tubulin-Different-Phenotype (%) [4]: 24%
Total Cell Count [4]: 92
Population Apoptotic (%) [5]: 53%
Population Fragmented Nuclei (%) [5]: 18%
Population Healthy Nuclei (%) [5]: 75%
Population Hoechst High Intensity Objects (%) [5]: 17%
Population Membrane Permeable-Phenotype (%) [5]: 2%
Population Mitochondria Different-Phenotype (%) [5]: 3%
Population Mitotic Cells (%) [5]: 46%
Population Normal (%) [5]: 82%
Population Pyknosed Nuclei (%) [5]: 5%
Population Tubulin-Different-Phenotype (%) [5]: 6%
Total Cell Count [5]: 119
Population Apoptotic (%) [6]: 25%
Population Fragmented Nuclei (%) [6]: 28%
Population Healthy Nuclei (%) [6]: 67%
Population Hoechst High Intensity Objects (%) [6]: 6%
Population Membrane Permeable-Phenotype (%) [6]: 1%
Population Mitochondria Different-Phenotype (%) [6]: 10%
Population Mitotic Cells (%) [6]: 75%
Population Normal (%) [6]: 93%
Population Pyknosed Nuclei (%) [6]: 3%
Population Tubulin-Different-Phenotype (%) [6]: 21%
Total Cell Count [6]: 113
Population Apoptotic (%) [7]: 86%
Population Fragmented Nuclei (%) [7]: 50%
Population Healthy Nuclei (%) [7]: 17%
Population Hoechst High Intensity Objects (%) [7]: 43%
Population Membrane Permeable-Phenotype (%) [7]: 3%
Population Mitochondria Different-Phenotype (%) [7]: 15%
Population Mitotic Cells (%) [7]: 13%
Population Normal (%) [7]: 56%
Population Pyknosed Nuclei (%) [7]: 32%
Population Tubulin-Different-Phenotype (%) [7]: 14%
Total Cell Count [7]: 352
Population Apoptotic (%) [8]: 81%
Population Fragmented Nuclei (%) [8]: 57%
Population Healthy Nuclei (%) [8]: 16%
Population Hoechst High Intensity Objects (%) [8]: 44%
Population Mitochondria Different-Phenotype (%) [8]: 3%
Population Mitotic Cells (%) [8]: 18%
Population Normal (%) [8]: 55%
Population Pyknosed Nuclei (%) [8]: 25%
Population Tubulin-Different-Phenotype (%) [8]: 26%
Total Cell Count [8]: 116
Population Apoptotic (%) [9]: 56%
Population Fragmented Nuclei (%) [9]: 16%
Population Healthy Nuclei (%) [9]: 79%
Population Hoechst High Intensity Objects (%) [9]: 14%
Population Mitochondria Different-Phenotype (%) [9]: 7%
Population Mitotic Cells (%) [9]: 43%
Population Normal (%) [9]: 85%
Population Pyknosed Nuclei (%) [9]: 3%
Population Tubulin-Different-Phenotype (%) [9]: 8%
Total Cell Count [9]: 243
Population Apoptotic (%) [10]: 0%
Population Fragmented Nuclei (%) [10]: 29%
Population Healthy Nuclei (%) [10]: 68%
Population Hoechst High Intensity Objects (%) [10]: 10%
Population Membrane Permeable-Phenotype (%) [10]: 1%
Population Mitochondria Different-Phenotype (%) [10]: 8%
Population Mitotic Cells (%) [10]: 100%
Population Normal (%) [10]: 89%
Population Pyknosed Nuclei (%) [10]: 2%
Population Tubulin-Different-Phenotype (%) [10]: 19%
Total Cell Count [10]: 155
Population Apoptotic (%) [11]: 87%
Population Fragmented Nuclei (%) [11]: 53%
Population Healthy Nuclei (%) [11]: 18%
Population Hoechst High Intensity Objects (%) [11]: 43%
Population Membrane Permeable-Phenotype (%) [11]: 3%
Population Mitochondria Different-Phenotype (%) [11]: 12%
Population Mitotic Cells (%) [11]: 12%
Population Normal (%) [11]: 56%
Population Pyknosed Nuclei (%) [11]: 27%
Population Tubulin-Different-Phenotype (%) [11]: 17%
Total Cell Count [11]: 525
Population Apoptotic (%) [12]: 81%
Population Fragmented Nuclei (%) [12]: 57%
Population Healthy Nuclei (%) [12]: 14%
Population Mitochondria Different-Phenotype (%) [12]: 5%
Population Mitotic Cells (%) [12]: 18%
Population Tubulin-Different-Phenotype (%) [12]: 26%
Total Cell Count [12]: 168
